Test results published in PubChem BioAssay AID1793 (Vanderbilt High Throughput Screening Facility, 2009).

Legend:
Assay in all cases: radioligand displacement at GPCRs, ion channels – biochemical, MDS panel, antagonist ancillary profile, selectivity assay for Cl- transport modulator project, profiling panel (AID 1793)
[1] = target: Adenosine receptor A1 (Homo sapiens) (UniProt P30542); settings: MDS Pharma radioligand binding panel, % inhibition; at 10 µM; stronger effect = higher value
Procedure, shortened: (§1)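 Assay system: off-target panel spanning GPCRs, ion channels plus transporters; measure: off-target activity per panel target; compound dosing: single dose, 10 µM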

[2] = target: Adenosine receptor A2a (Homo sapiens) (UniProt P29274); settings: MDS Pharma radioligand binding panel, % inhibition; measured here: Adenosine A2 human; at 10 µM; stronger effect = higher value
Procedure, shortened: as §1

[3] = target: Adenosine receptor A3 (Homo sapiens) (UniProt P0DMS8); settings: MDS Pharma radioligand binding panel, % inhibition; measured here: Adenosine A3 human; at 10 µM; stronger effect = higher value
Chain of Adenosine receptor A3 (Homo sapiens) (P0DMS8 whole entry, looked up): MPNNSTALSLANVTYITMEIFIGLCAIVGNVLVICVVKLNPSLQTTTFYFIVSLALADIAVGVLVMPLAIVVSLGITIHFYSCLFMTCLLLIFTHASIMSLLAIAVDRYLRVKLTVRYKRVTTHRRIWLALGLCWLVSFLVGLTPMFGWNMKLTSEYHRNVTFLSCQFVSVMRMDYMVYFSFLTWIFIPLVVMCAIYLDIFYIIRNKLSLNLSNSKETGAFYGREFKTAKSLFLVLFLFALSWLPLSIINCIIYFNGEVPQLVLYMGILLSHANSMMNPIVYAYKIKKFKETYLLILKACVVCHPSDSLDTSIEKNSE
Procedure, shortened: as §1

[4] = target: Alpha-1A adrenergic receptor (Rattus norvegicus) (UniProt P43140); settings: MDS Pharma radioligand binding panel, % inhibition; measured here: Adrenergic a1A rat; at 10 µM; stronger effect = higher value
Procedure, shortened: as §1

[5] = target: Alpha-1B adrenergic receptor (Rattus norvegicus) (UniProt P15823); settings: MDS Pharma radioligand binding panel, % inhibition; measured here: Adrenergic a1B rat; at 10 µM; stronger effect = higher value
Procedure, shortened: as §1

[6] = target: Alpha-1D adrenergic receptor (Homo sapiens) (UniProt P25100); settings: MDS Pharma radioligand binding panel, % inhibition; measured here: Adrenergic a1D human; at 10 µM; stronger effect = higher value
Procedure, shortened: as §1

[7] = target: Alpha-2A adrenergic receptor (Homo sapiens) (UniProt P08913); settings: MDS Pharma radioligand binding panel, % inhibition; measured here: Adrenergic a2A human; at 10 µM; stronger effect = higher value
Chain of Alpha-2A adrenergic receptor (Homo sapiens) (P08913 whole entry, looked up): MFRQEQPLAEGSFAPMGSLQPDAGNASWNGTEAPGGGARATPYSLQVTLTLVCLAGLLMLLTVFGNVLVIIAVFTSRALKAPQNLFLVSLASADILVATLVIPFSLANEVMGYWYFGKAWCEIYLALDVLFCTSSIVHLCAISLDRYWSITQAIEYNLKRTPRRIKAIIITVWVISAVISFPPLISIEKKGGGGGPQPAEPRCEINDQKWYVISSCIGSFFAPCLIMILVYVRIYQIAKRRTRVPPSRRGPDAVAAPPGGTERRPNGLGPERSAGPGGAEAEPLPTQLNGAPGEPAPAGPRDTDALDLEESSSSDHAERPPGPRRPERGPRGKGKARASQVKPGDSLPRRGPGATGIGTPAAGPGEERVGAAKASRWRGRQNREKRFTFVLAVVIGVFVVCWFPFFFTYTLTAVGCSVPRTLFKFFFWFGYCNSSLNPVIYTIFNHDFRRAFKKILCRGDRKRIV
Procedure, shortened: as §1

[8] = target: Androgen receptor (Rattus norvegicus) (UniProt P15207); settings: MDS Pharma radioligand binding panel, % inhibition; measured here: Androgen receptor rat; at 10 µM; stronger effect = higher value
Chain of Androgen receptor (Rattus norvegicus) (P15207 whole entry, looked up): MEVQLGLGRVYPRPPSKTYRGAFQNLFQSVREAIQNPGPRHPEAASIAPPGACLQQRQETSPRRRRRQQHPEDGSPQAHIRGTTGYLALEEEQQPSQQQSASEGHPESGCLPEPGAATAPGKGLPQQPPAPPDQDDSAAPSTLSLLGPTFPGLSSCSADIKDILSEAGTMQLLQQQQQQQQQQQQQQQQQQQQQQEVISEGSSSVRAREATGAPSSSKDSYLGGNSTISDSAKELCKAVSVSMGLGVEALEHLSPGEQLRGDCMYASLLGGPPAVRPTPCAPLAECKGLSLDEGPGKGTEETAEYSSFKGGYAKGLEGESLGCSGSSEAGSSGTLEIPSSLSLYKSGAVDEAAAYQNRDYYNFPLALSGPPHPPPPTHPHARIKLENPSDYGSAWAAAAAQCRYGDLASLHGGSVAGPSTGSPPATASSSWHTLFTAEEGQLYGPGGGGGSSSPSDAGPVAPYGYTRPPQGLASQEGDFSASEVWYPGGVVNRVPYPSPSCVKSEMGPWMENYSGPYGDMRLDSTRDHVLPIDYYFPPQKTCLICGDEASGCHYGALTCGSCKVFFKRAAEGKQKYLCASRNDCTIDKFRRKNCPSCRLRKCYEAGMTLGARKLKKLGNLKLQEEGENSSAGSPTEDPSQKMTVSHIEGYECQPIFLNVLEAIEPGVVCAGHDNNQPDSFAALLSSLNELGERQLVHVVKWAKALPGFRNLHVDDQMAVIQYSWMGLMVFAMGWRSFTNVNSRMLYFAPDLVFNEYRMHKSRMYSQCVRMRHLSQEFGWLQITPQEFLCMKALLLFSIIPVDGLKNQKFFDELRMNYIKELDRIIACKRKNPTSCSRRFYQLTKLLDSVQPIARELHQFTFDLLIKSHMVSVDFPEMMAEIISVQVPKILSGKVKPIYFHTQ
Procedure, shortened: as §1

[9] = target: B1 bradykinin receptor (Homo sapiens) (UniProt P46663); settings: MDS Pharma radioligand binding panel, % inhibition; measured here: Bradykinin B1 human; at 10 µM; stronger effect = higher value
Procedure, shortened: as §1

[10] = target: B2 bradykinin receptor (Homo sapiens) (UniProt P30411); settings: MDS Pharma radioligand binding panel, % inhibition; measured here: Bradykinin B2 human; at 10 µM; stronger effect = higher value
Procedure, shortened: as §1

[11] = target: Beta-1 adrenergic receptor (Homo sapiens) (UniProt P08588); settings: MDS Pharma radioligand binding panel, % inhibition; measured here: Adrenergic b1 human; at 10 µM; stronger effect = higher value
Chain of Beta-1 adrenergic receptor (Homo sapiens) (P08588 whole entry, looked up): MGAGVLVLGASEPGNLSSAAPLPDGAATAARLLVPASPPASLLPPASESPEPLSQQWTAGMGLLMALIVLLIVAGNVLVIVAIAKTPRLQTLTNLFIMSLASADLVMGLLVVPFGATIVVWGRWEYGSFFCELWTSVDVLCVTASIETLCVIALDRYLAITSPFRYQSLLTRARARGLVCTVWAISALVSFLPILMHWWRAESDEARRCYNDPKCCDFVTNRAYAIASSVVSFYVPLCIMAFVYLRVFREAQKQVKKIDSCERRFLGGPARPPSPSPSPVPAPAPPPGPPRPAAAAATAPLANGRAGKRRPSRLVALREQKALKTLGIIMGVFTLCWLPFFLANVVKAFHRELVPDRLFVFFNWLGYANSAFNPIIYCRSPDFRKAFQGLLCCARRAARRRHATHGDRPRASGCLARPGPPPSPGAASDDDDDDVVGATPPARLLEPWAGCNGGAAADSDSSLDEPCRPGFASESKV
Procedure, shortened: as §1

[12] = target: Beta-2 adrenergic receptor (Homo sapiens) (UniProt P07550); settings: MDS Pharma radioligand binding panel, % inhibition; measured here: Adrenergic b2 human; at 10 µM; stronger effect = higher value
Chain of Beta-2 adrenergic receptor (Homo sapiens) (P07550 whole entry, looked up): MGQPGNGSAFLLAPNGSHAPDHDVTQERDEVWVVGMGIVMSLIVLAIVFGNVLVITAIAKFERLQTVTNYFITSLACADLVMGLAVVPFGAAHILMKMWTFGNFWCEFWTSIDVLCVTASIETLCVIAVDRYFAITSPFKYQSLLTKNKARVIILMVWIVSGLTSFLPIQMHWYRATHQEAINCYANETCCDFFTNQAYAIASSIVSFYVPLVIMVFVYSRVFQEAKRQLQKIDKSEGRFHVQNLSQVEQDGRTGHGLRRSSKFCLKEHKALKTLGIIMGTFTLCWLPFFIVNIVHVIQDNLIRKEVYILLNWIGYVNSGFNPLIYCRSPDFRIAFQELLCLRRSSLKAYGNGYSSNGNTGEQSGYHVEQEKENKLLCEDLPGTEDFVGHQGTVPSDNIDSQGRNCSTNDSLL
Procedure, shortened: as §1

[13] = target: Voltage-dependent L-type calcium channel subunit alpha-1C (Rattus norvegicus) (UniProt P22002); settings: MDS Pharma radioligand binding panel, % inhibition; measured here: L-type Ca channel BTZ rat; at 10 µM; stronger effect = higher value
Chain of Voltage-dependent L-type calcium channel subunit alpha-1C (Rattus norvegicus) (P22002 whole entry, looked up): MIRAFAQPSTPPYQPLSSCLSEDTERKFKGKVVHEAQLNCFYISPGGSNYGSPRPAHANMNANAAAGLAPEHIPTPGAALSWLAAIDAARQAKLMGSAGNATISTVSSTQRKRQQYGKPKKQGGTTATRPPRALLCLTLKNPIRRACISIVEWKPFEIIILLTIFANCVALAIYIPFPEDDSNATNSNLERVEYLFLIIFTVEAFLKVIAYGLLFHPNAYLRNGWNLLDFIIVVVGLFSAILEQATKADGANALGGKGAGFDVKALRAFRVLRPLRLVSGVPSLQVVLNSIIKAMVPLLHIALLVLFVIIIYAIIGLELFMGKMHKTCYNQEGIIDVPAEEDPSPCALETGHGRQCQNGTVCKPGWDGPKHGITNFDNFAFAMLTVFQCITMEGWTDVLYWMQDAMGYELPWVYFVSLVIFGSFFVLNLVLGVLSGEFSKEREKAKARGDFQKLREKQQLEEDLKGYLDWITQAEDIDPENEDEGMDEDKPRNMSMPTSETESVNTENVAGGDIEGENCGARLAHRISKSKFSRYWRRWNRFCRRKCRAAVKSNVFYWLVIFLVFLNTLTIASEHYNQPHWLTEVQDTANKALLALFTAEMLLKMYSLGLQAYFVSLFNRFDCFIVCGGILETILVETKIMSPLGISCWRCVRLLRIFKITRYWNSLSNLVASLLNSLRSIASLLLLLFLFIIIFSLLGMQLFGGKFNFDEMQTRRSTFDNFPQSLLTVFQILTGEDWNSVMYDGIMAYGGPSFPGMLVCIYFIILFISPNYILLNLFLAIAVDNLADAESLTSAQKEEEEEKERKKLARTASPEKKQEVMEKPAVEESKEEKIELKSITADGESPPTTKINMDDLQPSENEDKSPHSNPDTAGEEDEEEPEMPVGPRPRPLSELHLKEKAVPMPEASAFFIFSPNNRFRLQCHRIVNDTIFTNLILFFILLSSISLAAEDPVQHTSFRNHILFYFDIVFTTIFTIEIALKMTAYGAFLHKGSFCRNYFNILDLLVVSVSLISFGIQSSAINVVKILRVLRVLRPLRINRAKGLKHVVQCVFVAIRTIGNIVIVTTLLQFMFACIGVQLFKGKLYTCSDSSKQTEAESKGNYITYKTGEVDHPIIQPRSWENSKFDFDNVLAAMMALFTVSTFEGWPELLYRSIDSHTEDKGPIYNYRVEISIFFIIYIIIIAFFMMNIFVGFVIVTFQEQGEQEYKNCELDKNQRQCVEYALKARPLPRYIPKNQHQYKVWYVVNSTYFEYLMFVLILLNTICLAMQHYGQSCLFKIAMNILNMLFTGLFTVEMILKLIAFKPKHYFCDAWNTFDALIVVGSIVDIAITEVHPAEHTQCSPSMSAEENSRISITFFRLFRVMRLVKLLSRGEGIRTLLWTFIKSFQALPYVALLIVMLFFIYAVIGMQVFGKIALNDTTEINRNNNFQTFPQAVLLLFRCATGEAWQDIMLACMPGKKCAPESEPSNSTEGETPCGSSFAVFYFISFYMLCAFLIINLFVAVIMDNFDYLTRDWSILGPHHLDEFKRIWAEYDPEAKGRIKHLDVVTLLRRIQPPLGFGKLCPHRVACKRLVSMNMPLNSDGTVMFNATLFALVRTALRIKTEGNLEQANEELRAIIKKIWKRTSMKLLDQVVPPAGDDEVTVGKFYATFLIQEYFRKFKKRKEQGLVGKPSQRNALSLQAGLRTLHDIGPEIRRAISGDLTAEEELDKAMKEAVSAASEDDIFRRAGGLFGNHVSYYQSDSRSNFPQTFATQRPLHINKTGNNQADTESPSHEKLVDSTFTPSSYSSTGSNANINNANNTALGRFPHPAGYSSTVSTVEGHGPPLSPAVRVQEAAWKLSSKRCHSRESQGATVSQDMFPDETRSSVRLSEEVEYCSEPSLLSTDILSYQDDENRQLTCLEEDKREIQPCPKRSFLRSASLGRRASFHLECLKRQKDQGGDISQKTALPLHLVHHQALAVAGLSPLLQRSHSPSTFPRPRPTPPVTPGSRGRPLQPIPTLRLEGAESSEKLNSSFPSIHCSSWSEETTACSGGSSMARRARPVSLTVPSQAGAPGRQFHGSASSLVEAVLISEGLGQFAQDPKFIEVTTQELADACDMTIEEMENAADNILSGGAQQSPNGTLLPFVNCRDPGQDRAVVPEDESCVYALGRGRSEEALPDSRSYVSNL
Procedure, shortened: as §1

Chain of Adenosine receptor A1 (Homo sapiens) (P30542 whole entry, looked up): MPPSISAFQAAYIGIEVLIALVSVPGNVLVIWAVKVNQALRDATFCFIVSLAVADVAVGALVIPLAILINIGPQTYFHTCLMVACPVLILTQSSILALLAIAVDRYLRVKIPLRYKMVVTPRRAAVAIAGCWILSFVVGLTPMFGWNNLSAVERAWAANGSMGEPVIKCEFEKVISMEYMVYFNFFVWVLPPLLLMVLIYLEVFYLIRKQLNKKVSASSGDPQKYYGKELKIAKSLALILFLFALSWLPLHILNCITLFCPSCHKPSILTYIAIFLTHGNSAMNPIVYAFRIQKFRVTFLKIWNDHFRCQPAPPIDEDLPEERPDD

With Cc1csc(N(C)C(=O)CSc2ccc(-c3ccccc3)nn2)n1 the inhibition [1] was 31%, the inhibition [2] was 38% and the inhibition [3] was 38%. The inhibition [4] was 33%, the inhibition [5] was 3% and the inhibition [6] was 16%. For the same compound, the inhibition [7] was -7%, the inhibition [8] was 4% and the inhibition [9] was 6%. The inhibition [10] was 2%, the inhibition [11] was 10% and the inhibition [12] was 9%. For the same compound, the inhibition [13] was 10%.
